Assay [1] relates to Mycobacterium tuberculosis. Nature of the assay: Antimycobacterial activity against moxifloxacin-resistant Mycobacterium tuberculosis harboring DNA gyraseA G88N mutant. Type of assay: functional.
Assay [2] has as its system Mycobacterium tuberculosis. Nature of the assay: Antimycobacterial activity against 5-(((3S,4R)-3-Fluoro-1-(2-(7-methoxy-2-oxo-1,5-naphthyridin-1(2H)-yl)ethyl)piperidin-4-ylamino)methyl)-2-methylnicotinonitrile-resistant Mycobacterium tuberculosis harboring DNA gyraseA D89N mutant. Type of assay: functional.
Assay [3] deals with Mycobacterium tuberculosis. The assay can be described thus: Antimycobacterial activity against 2-oxo-1-(2-(4-((3-oxo-3,4-dihydro-2H-pyrido[3,2-b][1,4]oxazin-6-yl)methylamino)piperidin-1-yl)ethyl)-1,2-dihydroquinoline-7-carbonitrile-resistant Mycobacterium tuberculosis harboring DNA gyraseA A74V mutant. The assay is classed as functional.
Assay [4] can be described thus: Ratio of MIC for 2-oxo-1-(2-(4-((3-oxo-3,4-dihydro-2H-pyrido[3,2-b][1,4]oxazin-6-yl)methylamino)piperidin-1-yl)ethyl)-1,2-dihydroquinoline-7-carbonitrile-resistant Mycobacterium tuberculosis harboring DNA gyraseA A74V mutant to MIC for wild-type Mycobacterium tuberculosis H37Rv ATCC 27294. The assay is classed as functional.
A short description of assay [5]: Ratio of MIC for 5-(((3S,4R)-3-Fluoro-1-(2-(7-methoxy-2-oxo-1,5-naphthyridin-1(2H)-yl)ethyl)piperidin-4-ylamino)methyl)-2-methylnicotinonitrile-resistant Mycobacterium tuberculosis harboring DNA gyraseA D89N mutant to MIC for wild-type Mycobacterium tuberculosis H37Rv ATCC 27294. The assay is classed as functional.
Assay [6] deals with Mycobacterium tuberculosis. Nature of the assay: Antimycobacterial activity against spontaneously resistant mutant of Mycobacterium tuberculosis H37Rv at 10 to 20 times MIC up to 6 to 8 weeks. The assay is classed as functional, organism-based. Summed up:
(§1)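 Single-step selection: mid-log H37Rv culture concentrated 100-fold to ~10^10 cfu/mL and plated in dilutions on 7H11 agar with varying drug concentrations. Drug-free plates were counted after 4 weeks at 37 °C and drug plates after 6−8 weeks. Frequency is the colony count on drug plates divided by viable cfu on drug-free plates.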

Assay [7] relates to Mycobacterium tuberculosis. The assay can be described thus: Antimycobacterial activity against spontaneously resistant mutant of Mycobacterium tuberculosis H37Rv at 8 times MIC up to 6 to 8 weeks. Type of assay: functional, organism-based. Summed up: as §1

What is called MIC is the lowest concentration found to suppress growth.

Converted amounts (≈) assume the structure as drawn. The source made the active and inactive calls. The calls are words filed in the database; no cut-off is given here. Some results are limits rather than exact numbers.

As for `NNC(=O)c1ccncc1` [ISONIAZID], the MIC came out at 0.06 µg/mL (≈ 0.438 µM) in assay [1], 0.03 µg/mL (≈ 0.219 µM) in assay [2] and 0.06 µg/mL (≈ 0.438 µM) in assay [3].

Consider `CO[C@H]1/C=C/O[C@@]2(C)Oc3c(C)c(O)c4c(O)c(c(/C=N/N5CCN(C)CC5)c(O)c4c3C2=O)NC(=O)/C(C)=C\C=C\[C@H](C)[C@H](O)[C@@H](C)[C@@H](O)[C@@H](C)[C@H](OC(C)=O)[C@@H]1C` [RIFAMPIN], for which the MIC in assay [1] amounted to 0.008 µg/mL (≈ 0.00972 µM); in assay [2], 0.015 µg/mL (≈ 0.0182 µM); in assay [3], 0.008 µg/mL (≈ 0.00972 µM).

With `COc1cnc2ccc(=O)n(CCN3CC[C@@H](NCc4cnc(C)c(C#N)c4)[C@@H](F)C3)c2c1`, the MIC is 0.03 µg/mL (≈ 0.0666 µM) in assay [1], over 1 µg/mL in assay [2] and 1 µg/mL (≈ 2.22 µM) in assay [3]. For the same molecule, the Ratio in assay [4] and in assay [5] was over 16 each time. The result in assay [6] was inactive.

For the molecule `O=C(O)c1cn(C2CC2)c2cc(N3CCNCC3)c(F)cc2c1=O` [CIPROFLOXACIN], the outcome in assay [7] was inactive. In addition, the MIC came out at 8 µg/mL (≈ 24.1 µM) in assay [1], 4 µg/mL (≈ 12.1 µM) in assay [2] and 0.25 µg/mL (≈ 0.754 µM) in assay [3]. Also, in assay [5], the Ratio stood at 16.

`O=C1COc2ccc(CN[C@H]3CCN(CCn4c(=O)ccc5ncc(F)cc54)C[C@H]3F)nc2N1`: the MIC in assay [1] was 0.06 µg/mL (≈ 0.128 µM); in assay [2], over 2 µg/mL; in assay [3], over 2 µg/mL.

Regarding `CC1COc2c(N3CCN(C)CC3)c(F)cc3c(=O)c(C(=O)O)cn1c23` (centres undefined) [OFLOXACIN], the figures for the minimal inhibitory concentration (MIC) in assay [1], in assay [2] and in assay [3] were 16 µg/mL (≈ 44.3 µM), 4 µg/mL (≈ 11.1 µM) and 1 µg/mL (≈ 2.77 µM), respectively. The Ratio in assay [5] worked out at 8.

In the case of `N#Cc1ccc2ccc(=O)n(CCN3CCC(NCc4ccc5c(n4)NC(=O)CO5)CC3)c2c1`, the outcome in assay [7] was inactive. Besides, the minimum inhibitory concentration (MIC) in assay [1] was 0.03 µg/mL (≈ 0.0654 µM); in assay [2], over 2 µg/mL; in assay [3], 2 µg/mL (≈ 4.36 µM). Besides, the Ratio in assay [4] and in assay [5] was over 16 in each case.

In the case of `COc1c(N2C[C@@H]3CCCN[C@@H]3C2)c(F)cc2c(=O)c(C(=O)O)cn(C3CC3)c12` [MOXIFLOXACIN], the figures for the MIC in assay [1], in assay [2] and in assay [3] were 4 µg/mL (≈ 9.96 µM), 1 µg/mL (≈ 2.49 µM) and 0.06 µg/mL (≈ 0.149 µM), respectively. In addition, the outcome in assay [6] was inactive.

Turning to `Cc1ncc(CNC2CCN(CCn3c(=O)ccc4ccc(C#N)cc43)CC2)cc1C#N`, the minimal inhibitory concentration (MIC) in assay [1] is 0.06 µg/mL (≈ 0.141 µM); in assay [2], over 2 µg/mL; in assay [3], over 2 µg/mL. The Ratio in assay [4] and in assay [5] was over 16 in each case.

For the origin of these results see ChEMBL document CHEMBL3286091, “Novel N-linked aminopiperidine-based gyrase inhibitors with improved hERG and in vivo efficacy against Mycobacterium tuberculosis” (J Med Chem, 2014).
